In ChEMBL document CHEMBL5058577, “EUbOPEN Chemogenomics Library 2 (Multiplex)” (2022):

Test system: U2OS
Assay: Multiplex assay against U2OS
Format: toxicity, cell-based
Conditions: human
Outline: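 With compound added, live cells were imaged on a CQ1 microscope at 37°C and 5% CO2; staining with Hoechst33342, BioTracker Green Microtubule Cytoskeleton Dye, MitoTracker Red and Annexin V Alexa Fluor 680 had been done at seeding. The CellPathfinder machine-learning gating scheme split cells into Hoechst high-intensity objects or normal cells, normal cells into healthy, pyknosed or fragmented nuclei, and pyknosed cells into mitotic or apoptotic. The tubulin, mitochondrial-mass and membrane-permeability phenotypes are per cents of healthy-nucleus cells.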

[1] = 12 h, 1 µM, compound concentration 1 uM, replicate 1
[2] = 12 h, 1 µM, compound concentration 1 uM, replicate 2
[3] = 12 h, 10 µM, compound concentration 10 uM, replicate 1
[4] = 12 h, 10 µM, compound concentration 10 uM, replicate 2
[5] = 24 h, 1 µM, compound concentration 1 uM, replicate 1
[6] = 24 h, 1 µM, compound concentration 1 uM, replicate 2
[7] = 24 h, 10 µM, compound concentration 10 uM, replicate 1
[8] = 24 h, 10 µM, compound concentration 10 uM, replicate 2
[9] = 48 h, 1 µM, compound concentration 1 uM, replicate 1
[10] = 48 h, 1 µM, compound concentration 1 uM, replicate 2
[11] = 48 h, 10 µM, compound concentration 10 uM, replicate 1
[12] = 48 h, 10 µM, compound concentration 10 uM, replicate 2

## CC(=O)NCCc1c(Cc2ccccc2)[nH]c2ccccc12 [LUZINDOLE]
[1]
  Population Apoptotic (%): 72%
  Population Fragmented Nuclei (%): 25%
  Population Healthy Nuclei (%): 65%
  Population Hoechst High Intensity Objects (%): 3%
  Population Membrane Permeable-Phenotype (%): 3%
  Population Mitochondria Different-Phenotype (%): 4%
  Population Mitotic Cells (%): 27%
  Population Normal (%): 96%
  Population Pyknosed Nuclei (%): 9%
  Population Tubulin-Different-Phenotype (%): 1%
  Total Cell Count: 233
[2]
  Population Apoptotic (%): 100%
  Population Fragmented Nuclei (%): 19%
  Population Healthy Nuclei (%): 77%
  Population Hoechst High Intensity Objects (%): 2%
  Population Membrane Permeable-Phenotype (%): 6%
  Population Mitochondria Different-Phenotype (%): 2%
  Population Mitotic Cells (%): 0%
  Population Normal (%): 97%
  Population Pyknosed Nuclei (%): 3%
  Population Tubulin-Different-Phenotype (%): 2%
  Total Cell Count: 134
[3]
  Population Apoptotic (%): 81%
  Population Fragmented Nuclei (%): 26%
  Population Healthy Nuclei (%): 65%
  Population Hoechst High Intensity Objects (%): 2%
  Population Membrane Permeable-Phenotype (%): 8%
  Population Mitochondria Different-Phenotype (%): 3%
  Population Mitotic Cells (%): 18%
  Population Normal (%): 97%
  Population Pyknosed Nuclei (%): 7%
  Population Tubulin-Different-Phenotype (%): 4%
  Total Cell Count: 291
[4]
  Population Apoptotic (%): 76%
  Population Fragmented Nuclei (%): 13%
  Population Healthy Nuclei (%): 78%
  Population Hoechst High Intensity Objects (%): 1%
  Population Membrane Permeable-Phenotype (%): 5%
  Population Mitochondria Different-Phenotype (%): 2%
  Population Mitotic Cells (%): 23%
  Population Normal (%): 98%
  Population Tubulin-Different-Phenotype (%): 3%
  Total Cell Count: 179
[5]
  Population Apoptotic (%): 90%
  Population Fragmented Nuclei (%): 19%
  Population Healthy Nuclei (%): 68%
  Population Hoechst High Intensity Objects (%): 4%
  Population Membrane Permeable-Phenotype (%): 2%
  Population Mitochondria Different-Phenotype (%): 3%
  Population Mitotic Cells (%): 10%
  Population Normal (%): 95%
  Population Pyknosed Nuclei (%): 12%
  Population Tubulin-Different-Phenotype (%): 3%
  Total Cell Count: 260
[6]
  Population Apoptotic (%): 88%
  Population Fragmented Nuclei (%): 18%
  Population Healthy Nuclei (%): 70%
  Population Hoechst High Intensity Objects (%): 0%
  Population Membrane Permeable-Phenotype (%): 5%
  Population Mitochondria Different-Phenotype (%): 1%
  Population Mitotic Cells (%): 11%
  Population Normal (%): 99%
  Population Pyknosed Nuclei (%): 10%
  Population Tubulin-Different-Phenotype (%): 4%
  Total Cell Count: 156
[7]
  Population Apoptotic (%): 88%
  Population Fragmented Nuclei (%): 25%
  Population Healthy Nuclei (%): 66%
  Population Hoechst High Intensity Objects (%): 2%
  Population Membrane Permeable-Phenotype (%): 6%
  Population Mitochondria Different-Phenotype (%): 3%
  Population Mitotic Cells (%): 12%
  Population Normal (%): 97%
  Population Pyknosed Nuclei (%): 7%
  Population Tubulin-Different-Phenotype (%): 4%
  Total Cell Count: 342
[8]
  Population Apoptotic (%): 85%
  Population Fragmented Nuclei (%): 11%
  Population Healthy Nuclei (%): 80%
  Population Hoechst High Intensity Objects (%): 0%
  Population Mitochondria Different-Phenotype (%): 1%
  Population Mitotic Cells (%): 15%
  Population Normal (%): 99%
  Population Pyknosed Nuclei (%): 8%
  Population Tubulin-Different-Phenotype (%): 3%
  Total Cell Count: 236
[9]
  Population Apoptotic (%): 91%
  Population Fragmented Nuclei (%): 16%
  Population Healthy Nuclei (%): 74%
  Population Hoechst High Intensity Objects (%): 2%
  Population Membrane Permeable-Phenotype (%): 3%
  Population Mitochondria Different-Phenotype (%): 2%
  Population Mitotic Cells (%): 8%
  Population Normal (%): 97%
  Population Pyknosed Nuclei (%): 9%
  Population Tubulin-Different-Phenotype (%): 2%
  Total Cell Count: 395
[10]
  Population Apoptotic (%): 80%
  Population Fragmented Nuclei (%): 11%
  Population Healthy Nuclei (%): 77%
  Population Hoechst High Intensity Objects (%): 1%
  Population Membrane Permeable-Phenotype (%): 8%
  Population Mitochondria Different-Phenotype (%): 1%
  Population Mitotic Cells (%): 20%
  Population Normal (%): 98%
  Population Pyknosed Nuclei (%): 11%
  Population Tubulin-Different-Phenotype (%): 4%
  Total Cell Count: 217
[11]
  Population Apoptotic (%): 89%
  Population Fragmented Nuclei (%): 21%
  Population Healthy Nuclei (%): 69%
  Population Hoechst High Intensity Objects (%): 2%
  Population Membrane Permeable-Phenotype (%): 6%
  Population Mitochondria Different-Phenotype (%): 3%
  Population Mitotic Cells (%): 10%
  Population Normal (%): 97%
  Population Pyknosed Nuclei (%): 8%
  Population Tubulin-Different-Phenotype (%): 3%
  Total Cell Count: 446
[12]
  Population Apoptotic (%): 100%
  Population Fragmented Nuclei (%): 11%
  Population Healthy Nuclei (%): 82%
  Population Hoechst High Intensity Objects (%): 1%
  Population Membrane Permeable-Phenotype (%): 5%
  Population Mitochondria Different-Phenotype (%): 2%
  Population Mitotic Cells (%): 0%
  Population Normal (%): 98%
  Population Pyknosed Nuclei (%): 5%
  Total Cell Count: 354

## N[C@@]1(C(=O)O)CO[C@H]2[C@H](C(=O)O)[C@H]21 [LY-379268]
[1]
  Population Apoptotic (%): 85%
  Population Fragmented Nuclei (%): 20%
  Population Healthy Nuclei (%): 76%
  Population Hoechst High Intensity Objects (%): 0%
  Population Membrane Permeable-Phenotype (%): 2%
  Population Mitochondria Different-Phenotype (%): 1%
  Population Mitotic Cells (%): 14%
  Population Normal (%): 99%
  Population Pyknosed Nuclei (%): 3%
  Population Tubulin-Different-Phenotype (%): 1%
  Total Cell Count: 211
[2]
  Population Apoptotic (%): 100%
  Population Fragmented Nuclei (%): 17%
  Population Healthy Nuclei (%): 79%
  Population Membrane Permeable-Phenotype (%): 8%
  Population Mitochondria Different-Phenotype (%): 2%
  Population Mitotic Cells (%): 0%
  Population Pyknosed Nuclei (%): 2%
  Population Tubulin-Different-Phenotype (%): 3%
  Total Cell Count: 108
[3]
  Population Apoptotic (%): 63%
  Population Fragmented Nuclei (%): 30%
  Population Healthy Nuclei (%): 61%
  Population Hoechst High Intensity Objects (%): 0%
  Population Membrane Permeable-Phenotype (%): 8%
  Population Mitochondria Different-Phenotype (%): 2%
  Population Mitotic Cells (%): 36%
  Population Normal (%): 99%
  Population Pyknosed Nuclei (%): 7%
  Population Tubulin-Different-Phenotype (%): 3%
  Total Cell Count: 264
[4]
  Population Apoptotic (%): 80%
  Population Fragmented Nuclei (%): 19%
  Population Healthy Nuclei (%): 77%
  Population Hoechst High Intensity Objects (%): 1%
  Population Membrane Permeable-Phenotype (%): 4%
  Population Mitochondria Different-Phenotype (%): 1%
  Population Mitotic Cells (%): 20%
  Population Normal (%): 98%
  Population Pyknosed Nuclei (%): 3%
  Population Tubulin-Different-Phenotype (%): 1%
  Total Cell Count: 143
[5]
  Population Apoptotic (%): 88%
  Population Fragmented Nuclei (%): 20%
  Population Healthy Nuclei (%): 71%
  Population Hoechst High Intensity Objects (%): 1%
  Population Membrane Permeable-Phenotype (%): 1%
  Population Mitochondria Different-Phenotype (%): 1%
  Population Mitotic Cells (%): 11%
  Population Normal (%): 98%
  Population Pyknosed Nuclei (%): 7%
  Population Tubulin-Different-Phenotype (%): 1%
  Total Cell Count: 245
[6]
  Population Apoptotic (%): 100%
  Population Fragmented Nuclei (%): 11%
  Population Healthy Nuclei (%): 79%
  Population Hoechst High Intensity Objects (%): 0%
  Population Membrane Permeable-Phenotype (%): 12%
  Population Mitochondria Different-Phenotype (%): 2%
  Population Mitotic Cells (%): 0%
  Population Normal (%): 100%
  Population Pyknosed Nuclei (%): 9%
  Population Tubulin-Different-Phenotype (%): 6%
  Total Cell Count: 133
[7]
  Population Apoptotic (%): 81%
  Population Fragmented Nuclei (%): 25%
  Population Healthy Nuclei (%): 66%
  Population Hoechst High Intensity Objects (%): 1%
  Population Membrane Permeable-Phenotype (%): 8%
  Population Mitochondria Different-Phenotype (%): 1%
  Population Mitotic Cells (%): 18%
  Population Normal (%): 98%
  Population Pyknosed Nuclei (%): 7%
  Population Tubulin-Different-Phenotype (%): 2%
  Total Cell Count: 284
[8]
  Population Apoptotic (%): 90%
  Population Fragmented Nuclei (%): 16%
  Population Healthy Nuclei (%): 77%
  Population Membrane Permeable-Phenotype (%): 4%
  Population Mitochondria Different-Phenotype (%): 4%
  Population Mitotic Cells (%): 10%
  Population Pyknosed Nuclei (%): 6%
  Population Tubulin-Different-Phenotype (%): 4%
  Total Cell Count: 165
[9]
  Population Apoptotic (%): 92%
  Population Fragmented Nuclei (%): 13%
  Population Healthy Nuclei (%): 79%
  Population Hoechst High Intensity Objects (%): 1%
  Population Membrane Permeable-Phenotype (%): 3%
  Population Mitochondria Different-Phenotype (%): 2%
  Population Mitotic Cells (%): 7%
  Population Normal (%): 98%
  Population Pyknosed Nuclei (%): 7%
  Population Tubulin-Different-Phenotype (%): 3%
  Total Cell Count: 348
[10]
  Population Apoptotic (%): 100%
  Population Fragmented Nuclei (%): 15%
  Population Healthy Nuclei (%): 72%
  Population Hoechst High Intensity Objects (%): 2%
  Population Membrane Permeable-Phenotype (%): 11%
  Population Mitochondria Different-Phenotype (%): 5%
  Population Mitotic Cells (%): 0%
  Population Normal (%): 97%
  Population Pyknosed Nuclei (%): 12%
  Population Tubulin-Different-Phenotype (%): 5%
  Total Cell Count: 178
[11]
  Population Apoptotic (%): 92%
  Population Fragmented Nuclei (%): 24%
  Population Healthy Nuclei (%): 68%
  Population Hoechst High Intensity Objects (%): 2%
  Population Membrane Permeable-Phenotype (%): 9%
  Population Mitochondria Different-Phenotype (%): 2%
  Population Mitotic Cells (%): 7%
  Population Normal (%): 97%
  Population Pyknosed Nuclei (%): 7%
  Population Tubulin-Different-Phenotype (%): 3%
  Total Cell Count: 383
[12]
  Population Apoptotic (%): 90%
  Population Fragmented Nuclei (%): 11%
  Population Healthy Nuclei (%): 83%
  Population Membrane Permeable-Phenotype (%): 3%
  Population Mitotic Cells (%): 9%
  Population Pyknosed Nuclei (%): 4%
  Total Cell Count: 228
